Screening data from PubChem BioAssay.
Most compounds without a hit are left out; they make up all but 2.8% or so of the library.
Yeast life ext: extends the lifespan of yeast; S. cerevisiae growth with nicotinamide, OD615; deaD strain in restrictive glucose medium; inhibition of the nicotinamide effect, % at 10 µM; hit rate 0.68% among 130,000;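 active = inhibition above a set limit, placed 3 SD over the median of all compounds, cut at about 26% in these data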;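 note: 0% = nicotinamide-treated wells and 100% = cells grown without nicotinamide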
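assay system = DeaD-strain S. cerevisiae | buffer or medium = restrictive glucose medium | reagent = 1.5 mM nicotinamide | compound = 10 µM single point, 0.25% DMSO | incubation = 48 h compound exposure at 30 °C, humidified | signal = OD615 measurement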
PTEN del growth: PTEN-deleted cell growth suppression; HCT116 PTEN-null viability, CellTiter-Glo, 60 h; stronger effect = lower value; viability, % at 10 µM; hit rate 1.2% among 140,000;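 active = viability at or below a set limit, 4 SD under the median of all tested compounds, cut at about 3.7% in these data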;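 note: PTEN knockout HCT116 line with beta catenin targeted HCT116 as companion control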
Yeast growth inh: yeast BB579 growth reduction in restrictive medium | S. cerevisiae BB579 growth, OD615, 48 h | inhibition, % at 10 µM | hit rate 0.51% among 140,000;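 active = inhibition above a set limit, 3 SD over the mean compound inhibition, cut at about 44% in these data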
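Test system: DeaD yeast strain BB579 / Buffer or medium: restrictive glucose-based CSMM-D medium / Doses: single 10 µM dose / Schedule: 4 h cell preincubation, 48 h compound exposure, 30 °C humidified / Technique: culture absorbance at 615 nm / Controls: amphotericin B positive control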
sdo1 growth: restores growth of sdo1-depleted yeast | AID 817 | z-score at 10 µM | hit rate 0.21% among 140,000 | S. cerevisiae sdo1-depleted JHY4D growth rescue, OD600 30 h; stronger effect = higher value; pdr5 snq2 efflux-pump mutant strain;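 active = z-score above 3 at both the 24 hr and the 30 hr optical density reads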;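 note: z-score against mean and SD of all compound wells on the same plate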
bCat KO growth: beta-catenin-lacking colon tumor cell growth suppression; viability, % at 10 µM; hit rate 1.5% among 140,000; AID 818; HCT116 beta-catenin knockout viability, CellTiter-Glo, 60 h; stronger effect = lower value;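 active = viability at or under a set limit, the compound median less 4 SD, cut at about 6% in these data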;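 note: 0% = Hyamine 1622 control at 20 µM and 100% = untreated cell control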
* hit, by the source's call.

Screening O=C1C=CC(O)(c2cc(=O)c3c(O)cc(O)cc3o2)C=C1 returned Yeast life ext 0, PTEN del growth 1.3*, Yeast growth inh -50, sdo1 growth 0.1 and bCat KO growth 1.1*.
`Cc1cccc(/C=C/C(=O)c2cc(Br)ccc(=O)c2O)c1` gave Yeast life ext -14, PTEN del growth 8, Yeast growth inh 95*, sdo1 growth -0.63 and bCat KO growth 5.2*.
Cc1ccnn2cc3c(=O)n(C)c(=O)n(C)c3c12 was read as Yeast life ext -31, PTEN del growth 90, Yeast growth inh 64*, sdo1 growth -0.01 and bCat KO growth 98.
`COc1cccc(/C=N/Nc2nc3ccccc3n3cnnc23)c1O` gave Yeast life ext -7, PTEN del growth 6, Yeast growth inh -18, sdo1 growth -0.69 and bCat KO growth 5.8*.
For CCCC1(CCC)NC(=O)N(CC(=O)Nc2cccc(OC)c2)C1=O the results were Yeast life ext 1, PTEN del growth 99, Yeast growth inh -20, sdo1 growth 1.1 and bCat KO growth 95.
Cc1ccc(NCCC(=O)c2ccc(Br)cc2)cc1 was read as Yeast life ext -17, PTEN del growth 105, Yeast growth inh -17, sdo1 growth 0.53 and bCat KO growth 89.
`Cc1ccc(-n2c(SCC(=O)N/N=C/c3c(C)nn(-c4ccccc4)c3C)nc3ccccc3c2=O)cc1` gave Yeast life ext -3, PTEN del growth 101, Yeast growth inh 8, sdo1 growth -0.68 and bCat KO growth 99.
Screening COc1ccccc1-n1cnnc1SCC(=O)Nc1nc(C)c(Cl)cc1Cl returned Yeast life ext -8, PTEN del growth 97, Yeast growth inh -6, sdo1 growth 0.66 and bCat KO growth 96.
For CCCCNC(=S)NNC(=O)c1cccnc1 the results were PTEN del growth 97, Yeast growth inh -1, sdo1 growth 0.49 and bCat KO growth 97.
For CC(=NCCN1CCN(C(C)=C2C(=O)c3ccccc3C2=O)CC1)C1=C(O)CC(C)(C)CC1=O the results were Yeast life ext 31*, PTEN del growth 87, Yeast growth inh -41, sdo1 growth 0.61 and bCat KO growth 91.
Screening Cc1nn(-c2ccccc2)c(C)c1/C=N/NC(=O)CSc1nc2ccccc2c(=O)n1-c1ccc(Br)cc1 returned Yeast life ext -5, PTEN del growth 1.1*, Yeast growth inh -50, sdo1 growth -0.68 and bCat KO growth 1.1*.
Screening COc1ccccc1C(=O)Nc1nc(-c2ccc(S(=O)(=O)N3CCOCC3)cc2)cs1 returned Yeast life ext -10, PTEN del growth 9, Yeast growth inh -71, sdo1 growth -1.3 and bCat KO growth 5.7*.
`Cc1nccn1CC(=O)N/N=C/c1cccc(O)c1` gave Yeast life ext 6, PTEN del growth 87, Yeast growth inh -25, sdo1 growth 1.4 and bCat KO growth 98.
Screening Cn1cc(C(=O)c2ccc(Cl)cc2Cl)cc1C(=O)N/N=C(\N)COc1cccc(C(F)(F)F)c1 returned Yeast life ext -5, PTEN del growth 8, Yeast growth inh -35, sdo1 growth 0.2 and bCat KO growth 5.2*.
COC(=O)/C(=C1/Oc2cc3c(cc2S1)OCO3)C(F)(F)F was read as Yeast life ext 37*, PTEN del growth 111, Yeast growth inh -58, sdo1 growth 0.93 and bCat KO growth 107.
Screening S=C(NCc1ccc(Cl)cc1Cl)NC1CCCCC1 returned Yeast life ext 4, PTEN del growth 81, Yeast growth inh 71*, sdo1 growth -1.6 and bCat KO growth 81.
Cc1nn(C)cc1/C=N/NC(=S)Nc1ccc(Cl)cc1Cl was read as Yeast life ext -5, PTEN del growth 84, Yeast growth inh -47, sdo1 growth -1 and bCat KO growth 97.
`CCc1ccc2[nH]c(=O)c(CN(CCCN3CCOCC3)C(=O)Nc3cccc(Cl)c3)cc2c1` gave Yeast life ext 2, PTEN del growth 1.9*, Yeast growth inh -23, sdo1 growth 0.04 and bCat KO growth 1.9*.
`Cn1ncc2c(NNC(=O)c3ccc(Cl)cc3Cl)ncnc21` gave Yeast life ext -3, PTEN del growth 86, Yeast growth inh 10, sdo1 growth 0.58 and bCat KO growth 81.
